Measured values: ChEMBL document CHEMBL4425131, “Convergent Synthesis of Novel Muramyl Dipeptide Analogues: Inhibition of Porphyromonas gingivalis-Induced Pro-inflammatory Effects by High Doses of Muramyl Dipeptide” (J Med Chem, 2016)
Active and inactive are the calls of the source. The rule behind the calls is not given here.

Legend:
[1] = Cytotoxicity against wild type mouse RAW264.7 cells assessed as survival rate at 10 ug/ml measured for 24 hrs by trypan blue assay relative to control; format: cell-based; conditions: wild type RAW264.7 cells, read-out: Survival
Procedure, shortened: (§1)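 WT mouse macrophages in RPMI 1640 with 10% FBS (37 °C, 5% CO2) were exposed to MDP for 0, 2, 4, 8, 12, 16, 18 or 24 h, then harvested with trypsin. Viability was counted by Trypan blue exclusion and expressed relative to 0 µg/ml MDP at 24 h (set as 100%). Done in triplicate; mean ± S.E.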

RAW264.7 [2] = experiment: Effect on Porphyromonas gingivalis-induced NOD2 mRNA level in wild type mouse RAW264.7 cells at 100 ug/ml after 3 hrs by RT-PCR analysis relative to control; format: functional
Procedure, shortened: (§2)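 Macrophages left untreated (negative control), given P. gingivalis alone (positive control), or co-treated with P. gingivalis plus low (10 µg/ml) or high (100 µg/ml) MDP for 3 h. Total mRNA analysed by real-time RT-PCR for NOD2, RIP2 or A20, normalized to GAPDH. NOD2/RIP2 expressed relative to P. gingivalis alone (100%); A20 relative to the low-dose treatment (100%). Triplicates, mean ± SEM.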

RAW264.7 [3] = experiment: Effect on NFkappaB protein level in wild type mouse RAW264.7 cells at 100 ug/ml after 3 hrs by Western blot analysis relative to SC peptide; format: functional
Procedure, shortened: (§3)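 Macrophages left untreated, given a scrambled (SC) peptide as negative control, or treated with low (10 µg/ml) or high (100 µg/ml) MDP for 3 h. Whole-cell and nuclear protein fractions prepared with Hepes pH 7.9 buffers and probed by Western blot for A20, AP1, MyD88 or NFκB. Triplicate assays.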

[4] = Toxicity in Porphyromonas gingivalis-induced wild type C57BL/6 mouse septic shock model assessed as mortality at 2 mg/kg, ip; format: organism-based; conditions: in vivo
Procedure, shortened: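 Mice were 8–10-week-old WT C57BL/6, kept specific pathogen-free. They received a single i.p. co-injection of P. gingivalis (1 × 10^8/kg) plus MDP at 2 mg/kg (50 µg/mouse). Controls were DMSO alone or P. gingivalis alone. Animals were watched continuously for endotoxic response for 2 h after injection; n = 3 per group.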

RAW264.7 [5] = experiment: Effect on MyD88 protein level in wild type mouse RAW264.7 cells at 100 ug/ml after 3 hrs by Western blot analysis relative to SC peptide; format: functional; procedure, shortened: as §3
RAW264.7 [6] = experiment: Upregulation of A20 promoter DNA level in wild type mouse RAW264.7 cells at 100 ug/ml after 3 hrs by ChIP assay; format: functional, cell-based
Procedure, shortened: (§4)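 RAW264.7 cells treated with low (10 µg/ml) or high (100 µg/ml) MDP for 3 h, or transfected overnight with 1 µg AP1 cDNA as comparator. 10 µg nuclear extract from cross-linked cells immunoprecipitated with 1 µg anti-AP1 antibody or normal mouse IgG at 4 °C for 4 h; A20 promoter and GAPDH fragments amplified by PCR from input and IPs. Triplicates.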

RAW264.7 [7] = experiment: Effect on A20 protein level in wild type mouse RAW264.7 cells at 100 ug/ml after 3 hrs by Western blot analysis relative to SC peptide; format: functional; procedure, shortened: as §3
Mus musculus [8] = experiment: Antiinflammatory activity in wild type C57BL/6 mouse assessed as reduction of Porphyromonas gingivalis-induced septic shock at 8 mg/kg, ip; format: functional, organism-based
RAW264.7 [9] = experiment: Effect on NFkappaB protein level in wild type mouse RAW264.7 cells at 10 ug/ml after 3 hrs by Western blot analysis relative to SC peptide; format: functional; procedure, shortened: as §3
Peritoneal macrophage [10] = experiment: Effect on Porphyromonas gingivalis-induced TNFalpha expression in wild type mouse primary peritoneal macrophages at 10 ug/ml after 3 hrs by ELISA relative to control; format: functional
Procedure, shortened: (§5)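 Primary peritoneal macrophages from C57BL/6 mice cultured in RPMI 1640 with 10% FBS. Cells left untreated, given 10, 100 or 1,000 µg/ml MDP alone, given P. gingivalis alone, or co-treated with P. gingivalis plus 10, 100 or 1,000 µg/ml MDP for 3 h. TNF-α in conditioned medium measured by ELISA; mean ± S.E.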

RAW264.7 [11] = experiment: Effect on AP1 protein level in wild type mouse RAW264.7 cells at 100 ug/ml after 3 hrs by Western blot analysis relative to SC peptide; format: functional; procedure, shortened: as §3
RAW264.7 [12] = experiment: Upregulation of A20 protein expression in wild type mouse RAW264.7 cells after 3 hrs by Western blot analysis; format: functional, cell-based; procedure, shortened: as §3
RAW264.7 [13] = experiment: Effect on Porphyromonas gingivalis-induced RIP2 mRNA level in wild type mouse RAW264.7 cells at 100 ug/ml after 3 hrs by RT-PCR analysis relative to control; format: functional; procedure, shortened: as §2
RAW264.7 [14] = experiment: Upregulation of Porphyromonas gingivalis-induced p53 protein level in wild type mouse RAW264.7 cells at 10 to 1000 ug/ml after 3 hrs by Western blot analysis; format: functional, cell-based
Procedure, shortened: (§6)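 Macrophages treated with MDP at 0, 10, 100 or 1,000 µg/ml, alone or together with P. gingivalis, for 3 h. Total protein probed by Western blot for p21 or p53, with actin as loading control. Triplicate assays.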

RAW264.7 [15] = experiment: Effect on A20 mRNA level in wild type mouse RAW264.7 cells at 100 ug/ml after 3 hrs by RT-PCR analysis relative to control; format: functional; procedure, shortened: as §2
RAW264.7 [16] = experiment: Effect on MyD88 protein level in wild type mouse RAW264.7 cells at 10 ug/ml after 3 hrs by Western blot analysis relative to SC peptide; format: functional; procedure, shortened: as §3
RAW264.7 [17] = experiment: Effect on A20 protein level in wild type mouse RAW264.7 cells at 10 ug/ml after 3 hrs by Western blot analysis relative to SC peptide; format: functional; procedure, shortened: as §3
RAW264.7 [18] = experiment: Effect on Porphyromonas gingivalis-induced NOD2 mRNA level in wild type mouse RAW264.7 cells at 10 ug/ml after 3 hrs by RT-PCR analysis relative to control; format: functional; procedure, shortened: as §2
RAW264.7 [19] = experiment: Downregulation of Porphyromonas gingivalis-induced TNF-alpha protein expression in wild type mouse RAW264.7 cells at 10 to 200 ug/ml after 3 hrs by ELISA; format: functional, cell-based
Procedure, shortened: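 Macrophages left untreated, given P. gingivalis alone or test agent alone as controls, or co-treated with P. gingivalis plus 10, 100 or 200 µg/ml for 3 h. TNF-α in culture supernatant measured by ELISA kit; mean ± S.E.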

RAW264.7 [20] = experiment: Effect on A20 mRNA level in wild type mouse RAW264.7 cells at 10 ug/ml after 3 hrs by RT-PCR analysis relative to control; format: functional; procedure, shortened: as §2
RAW264.7 [21] = experiment: Effect on Porphyromonas gingivalis-induced RIP2 mRNA level in wild type mouse RAW264.7 cells at 10 ug/ml after 3 hrs by RT-PCR analysis relative to control; format: functional; procedure, shortened: as §2
Peritoneal macrophage [22] = experiment: Effect on Porphyromonas gingivalis-induced TNFalpha expression in wild type mouse primary peritoneal macrophages at 100 ug/ml after 3 hrs by ELISA relative to control; format: functional; procedure, shortened: as §5
RAW264.7 [23] = experiment: Upregulation of A20 mRNA level in wild type mouse RAW264.7 cells at 100 ug/ml after 3 hrs by RT-PCR analysis relative to control; format: functional; procedure, shortened: as §2
[24] = Cytotoxicity against wild type mouse RAW264.7 cells assessed as survival rate at 100 ug/ml measured for 24 hrs by trypan blue assay relative to control; format: cell-based; conditions: wild type RAW264.7 cells, read-out: Survival; procedure, shortened: as §1
RAW264.7 [25] = experiment: Upregulation of AP1 protein expression in wild type mouse RAW264.7 cells after 3 hrs by Western blot analysis; format: functional, cell-based; procedure, shortened: as §3
Peritoneal macrophage [26] = experiment: Effect on Porphyromonas gingivalis-induced TNFalpha expression in wild type mouse primary peritoneal macrophages at 1 mg/ml after 3 hrs by ELISA relative to control; format: functional; procedure, shortened: as §5
[27] = Cytotoxicity against wild type mouse RAW264.7 cells assessed as survival rate at 1 mg/ml measured for 24 hrs by trypan blue assay relative to control; format: cell-based; conditions: wild type RAW264.7 cells, read-out: Survival; procedure, shortened: as §1
RAW264.7 [28] = experiment: Upregulation of Porphyromonas gingivalis-induced p21 protein level in wild type mouse RAW264.7 cells at 10 to 1000 ug/ml after 3 hrs by Western blot analysis; format: functional, cell-based; procedure, shortened: as §6
RAW264.7 [29] = experiment: Effect on AP1 protein level in wild type mouse RAW264.7 cells at 10 ug/ml after 3 hrs by Western blot analysis relative to SC peptide; format: functional; procedure, shortened: as §3
RAW264.7 [30] = experiment: Upregulation of A20 promoter DNA level in wild type mouse RAW264.7 cells at 10 ug/ml after 3 hrs by ChIP assay; format: functional, cell-based; procedure, shortened: as §4
RAW264.7 [31] = experiment: Downregulation of Porphyromonas gingivalis-induced NFkappaB mRNA expression in wild type mouse RAW264.7 cells at 100 ug/ml after 3 hrs by RT-PCR analysis; format: functional, cell-based
Procedure, shortened: (§7)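 Macrophages in RPMI 1640 with 10% FBS, 37 °C, 5% CO2, left untreated, given P. gingivalis alone or test agent alone as controls, or co-treated with P. gingivalis plus 10, 100 or 200 µg/ml for 3 h. Total RNA analysed by real-time RT-PCR (SYBR Green) for NFkB, RIP2 or NOD2, normalized to GAPDH; mean ± S.E.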

Mus musculus [32] = experiment: Antiinflammatory activity in wild type C57BL/6 mouse assessed as reduction of Porphyromonas gingivalis-induced septic shock at 2 to 8 mg/kg, ip; format: functional, organism-based
RAW264.7 [33] = experiment: Downregulation of Porphyromonas gingivalis-induced NOD2 mRNA expression in wild type mouse RAW264.7 cells at 100 ug/ml after 3 hrs by RT-PCR analysis; format: functional, cell-based; procedure, shortened: as §7
RAW264.7 [34] = experiment: Downregulation of Porphyromonas gingivalis-induced RIP2 mRNA expression in wild type mouse RAW264.7 cells at 100 ug/ml after 3 hrs by RT-PCR analysis; format: functional, cell-based; procedure, shortened: as §7

Compound: CC(=O)N[C@H]1C(O)O[C@H](CO)[C@@H](O)[C@@H]1O[C@H](C)C(=O)N[C@@H](C)C(=O)N[C@H](CCC(=O)O)C(N)=O (some centres not stated) [MURAMYL DIPEPTIDE]
- viability at 24 h, 10 ug/ml [1]: 92%
- Activity (RAW264.7 [2]): 95%
- Activity (RAW264.7 [3]): 142%
- Activity [4]: Toxic
- Activity (RAW264.7 [5]): 144%
- Activity (RAW264.7 [6]): Active
- Activity (RAW264.7 [7]): 236%
- Activity (Mus musculus [8]): Active
- Activity (RAW264.7 [9]): 388%
- Activity (Peritoneal macrophage [10]): 129%
- Activity (RAW264.7 [11]): 282%
- Activity (RAW264.7 [12]): Active
- Activity (RAW264.7 [13]): 104%
- Activity (RAW264.7 [14]): inactive
- Activity (RAW264.7 [15]): 565%
- Activity (RAW264.7 [16]): 274%
- Activity (RAW264.7 [17]): 106%
- Activity (RAW264.7 [18]): 136%
- Activity (RAW264.7 [19]): Active
- Activity (RAW264.7 [20]): 117%
- Activity (RAW264.7 [21]): 103%
- Activity (Peritoneal macrophage [22]): 84%
- fold change (FC) (RAW264.7 [23]): 5.6
- viability at 24 h, 100 ug/ml [24]: 89%
- Activity (RAW264.7 [25]): Active
- Activity (Peritoneal macrophage [26]): 62%
- viability at 24 h, 1 mg/ml [27]: 88%
- Activity (RAW264.7 [28]): inactive
- Activity (RAW264.7 [29]): 135%
- Activity (RAW264.7 [30]): inactive

Compound: CC(=O)N[C@H]1[C@@H](OCc2ccccc2)O[C@@H]2COC(C)(C)O[C@H]2[C@@H]1O[C@H](C)C(=O)N[C@@H](C)C(=O)N[C@H](CCC(=O)OCc1ccccc1)C(N)=O
- Activity (RAW264.7 [31]): Active
- Activity (Mus musculus [32]): Active
- Activity (RAW264.7 [12]): Active
- Activity (RAW264.7 [33]): Active
- Activity (RAW264.7 [34]): Active
- Activity (RAW264.7 [19]): Active
- Activity (RAW264.7 [25]): Active
